Screening data: PubChem, several laboratories
PREPL inh = PREPL enzyme inhibitors, primary screen, biochemical, fluorescence polarization; inhibition, % at 5.96 µM; recombinant PREPL, fluorescence polarization activity-based probe; 0.68% of 320,000 active; in the data active = inhibition above about 43%;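 note: 0% = enzyme with DMSO and 100% = wells lacking enzyme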
UBC13 polyUb = UBC13 polyubiquitin chain formation inhibitors, primary screen, biochemical, TR-FRET, uHTS; 0.47% of 330,000 active; Ubiquitin-conjugating enzyme E2 N (Homo sapiens), P61088; inhibition, % at 20 µM; AID 485273, 2010; in the data active = inhibition above about 45%, passing the limit was not always enough; inconclusive = no clear call, values can overlap the other calls
Rin1-Abl PPI inh = inhibitors of Rin1-Abl protein binding, primary screen, biochemical, TR-FRET. 0.4% of 360,000 active. inhibition, % at 7.35 µM; in the data active = inhibition above about 5%, passing the limit was not always enough
ALR H2O2 inh = inhibitors of human ALR sulfhydryl oxidase, primary screen, biochemical, H2O2 detection, HRP-luminol luminescence, single point; FAD-linked sulfhydryl oxidase ALR (Homo sapiens), P55789; inhibition, % (no concentration beside the values); purified ALR, DTT oxidation; AID 485317, 2010; 3.8% of 290,000 active;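 active = mean replicate inhibition above about 79%, with every replicate also reaching it, limit read from the data; inconclusive = only one of the two criteria met; inactive = mean below limit and not every replicate reaching it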
Target sequence (P55789 whole entry, looked up): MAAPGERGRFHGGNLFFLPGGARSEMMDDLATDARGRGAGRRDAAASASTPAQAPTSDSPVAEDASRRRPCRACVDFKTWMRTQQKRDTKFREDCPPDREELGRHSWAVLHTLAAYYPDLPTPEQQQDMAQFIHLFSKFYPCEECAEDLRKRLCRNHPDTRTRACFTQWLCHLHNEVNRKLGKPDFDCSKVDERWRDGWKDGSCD
RBBP9 inhibitor = human RBBP9 inhibitors, primary screen, biochemical, fluorescence polarization, FP-Rh probe, HTS; Serine hydrolase RBBP9 (Homo sapiens), O75884; recombinant RBBP9; inhibition, % at 7.94 µM; 0.2% of 220,000 active; AID 1515, 2009;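 active = inhibition above the campaign mean of all tested compounds plus 3 SD, cut at about 14% in these data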;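 note: plate controls were DMSO wells with RBBP9 for no effect and wells lacking RBBP9 protein for full effect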
Target sequence (O75884 whole entry, looked up): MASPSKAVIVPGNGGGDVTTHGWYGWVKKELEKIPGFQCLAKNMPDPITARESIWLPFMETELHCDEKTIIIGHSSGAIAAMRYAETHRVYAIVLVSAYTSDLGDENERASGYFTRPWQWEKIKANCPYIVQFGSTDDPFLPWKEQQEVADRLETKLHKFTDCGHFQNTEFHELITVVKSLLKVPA
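Assay system: recombinant human RBBP9; Reagent: Serine-hydrolase probe FP-Rh, 375 nM pre-mixing; Doses: 7.94 µM single dose, 0.794% DMSO; Incubation: 30 min then 45 min, 25 °C; Detection: fluorescence polarization (mP), excitation 525 nm, emission 598 nm; Evaluation: percent inhibition from mP, scaled between DMSO and no-protein wells.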
SUMO HTRF inh = inhibitors of in vitro SUMOylation cascade, primary screen, biochemical, HTRF, uHTS; HTRF SUMOylation assay, SAE1/SAE2 + UBC9; inhibition, % at 35 µM; AID 2006, 2009; 0.36% of 290,000 active; SUMO-conjugating enzyme UBC9 (Homo sapiens), P63279; in the data active = inhibition above about 50%, passing the limit was not always enough; inconclusive = no clear call, values can overlap the other calls
Casp3 UBC13 ctr = CASP3 inhibitor validation, counterassay for project on UBE2N polyubiquitination blockers, biochemical, one dose. inhibition, % at 20 µM. 4% of 1,400 active. shares compounds with UBC13 polyUb. Recombinant caspase-3, Caspase-Glo 3/7 luminescence, 60 min;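 active = mean inhibition across replicates above about 26%, limit read from the data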;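 note: plate controls were DMSO with caspase-3 for no effect and DMSO wells lacking enzyme for full effect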
Target sequence (P42574 whole entry, looked up): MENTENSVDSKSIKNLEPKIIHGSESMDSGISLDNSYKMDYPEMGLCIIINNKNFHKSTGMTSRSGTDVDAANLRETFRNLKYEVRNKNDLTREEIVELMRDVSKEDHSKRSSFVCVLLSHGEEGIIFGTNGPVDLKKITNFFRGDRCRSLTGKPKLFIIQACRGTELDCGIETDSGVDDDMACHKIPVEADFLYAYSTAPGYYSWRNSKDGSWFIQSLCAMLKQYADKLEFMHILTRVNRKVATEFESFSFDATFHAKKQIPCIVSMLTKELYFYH
UBC13 confirm = UBC13 polyubiquitination inhibitors, single-point retest, confirmation, biochemical, TR-FRET, single concentration; 68% of 1,400 active; shares compounds with UBC13 polyUb; inhibition, % at 10 µM; AID 488859, 2010; in the data active = inhibition above about 45%; inconclusive = no clear call, values can overlap the other calls
An asterisk follows results filed as active; ? = inconclusive; · = not tested or not shown. Only some compounds are listed: those with a hit (about 4.3% of all), similar ones and a draw of the others.

SMILES | PREPL inh | UBC13 polyUb | Rin1-Abl PPI inh | ALR H2O2 inh | RBBP9 inhibitor | SUMO HTRF inh | Casp3 UBC13 ctr | UBC13 confirm
CN1CCN(NC(=O)CN2C(=O)/C(=C/c3c(Cl)cccc3Cl)SC2=S)CC1 | 0 | 0 | -6 | · | 0 | -9 | · | ·
Cc1ccc2nc(SCC(=O)NCc3ccco3)c(C#N)cc2c1 | -4 | -1 | -3 | 48 | -1 | -2 | · | ·
COc1cc2c3nnc(-c4ccc(F)cc4)c-3cn(Cc3ccc(C)cc3)c2cc1OC | -42 | 49* | -4 | -11 | 1 | 17 | 2 | 16
Cc1cccc(-n2ccnc2SCC(=O)N2CCCc3ccccc32)c1C | 10 | 3 | -2 | -8 | 3 | 2 | · | ·
O=C1OC[C@H]2CCCN2C(=O)[C@@H](CC(=O)N(CCO)Cc2ccccc2)C/C=C\CC[C@@H]1Cc1ccc(F)cc1 | 27 | 11 | 4 | -2 | · | · | · | ·
CC(=O)NC(c1cc(Cl)c2ccccc2c1O)C(C)C (centres undefined) | 2 | 81* | 0 | 94* | · | · | -4 | 56*
C#CCOCCOCCOCCNc1nc(N2CCN(C(=O)CCCCCCCCCCNC(=O)Cn3cc(C[C@@H](C)O)nn3)CC2)nc(N2CCN(C(=O)CCCCCCCCCCNC(=O)[C@@H](CCC(=O)O)n3cc(CCCCCN)nn3)CC2)n1 | 22 | 66* | 4 | -3 | · | · | -5 | 51*
O=C(NCCOc1ccccc1Cl)c1ccc2c(c1)S(=O)(=O)c1cc(Cl)ccc1C2=O | 27 | 0 | 2 | -1 | · | · | · | ·
CN(C)CCCNC(=S)NCC(c1ccc(Cl)cc1Cl)c1c[nH]c2ccccc12 (centres undefined) | 39 | 60* | 0 | 8 | · | 4 | 2 | 88*
CC(C)Cn1cc(C(=O)NCCCN2CCC(C)CC2)c2c3ccccc3n(C)c2c1=O | -6 | 76* | -2 | -10 | · | · | -4 | 50*
Cc1c(C)n(Cc2ccccc2)c2ncnc(N)c12 | -34 | 59* | 4 | · | -3 | 30 | 1 | 61*
CCCCN(C)CCNC(=O)c1cc2c(-c3cccc(OC)c3)nn(C)c2s1 | -34 | 46* | 0 | 1 | · | 28 | 1 | 45
Cc1cc(C)cc(C(=O)NCCC(=O)N2CCC3(CC2)NCCc2[nH]cnc23)c1 | 13 | 1 | -2 | -6 | · | -2 | · | ·
CCOC(=O)C1CCN(C(=O)Cc2cccs2)CC1 | 1 | 6 | 0 | -4 | -6 | -2 | · | ·
Cc1ccc(Oc2ccccc2NC(=O)C2=COCCO2)cc1 | -15 | 2 | 2 | · | · | · | · | ·
CN(C)CCOc1ccc(-c2c(-c3ccccc3)sc3ccccc23)cc1 | 5 | 82* | -1 | -11 | · | · | -2 | 90*
CCOC(=O)c1ccc(NC(=O)c2cc(OC)c(OC)c(OC)c2Br)cc1 | 16 | -10 | 2 | -17 | -10 | 11 | · | ·
Cc1cc(C)c(OCC(=O)OCC(=O)NCC2CCCCC2)c(C)c1 | -1 | -6 | -1 | 13 | · | · | · | ·
CNC[C@@H](Cc1ccccc1)NC[C@@H](CC1CCCCC1)NCCCc1ccccc1 | 14 | 93* | 0 | -14 | · | 6 | -2 | 76*
COc1cccc(CNc2cccc3cccnc23)c1O | 22 | -115 | 4 | -13 | 6 | 63 | · | ·
Cc1ccc(CN2CCSc3ccc(C(=O)NC4CCN(Cc5ccccc5)CC4)cc32)cc1 | 32 | 62* | 2 | 27 | -4 | -6 | 2 | ?
COc1ccc(Cn2c(SCC(=O)NCc3ccco3)nc3ccsc3c2=O)cc1 | 6 | 66* | -1 | -16 | -1 | -15 | -4 | 74*
Cc1ccc2c(c1)Oc1ccc([N+](=O)[O-])cc1C(=O)N2 | -2 | 2 | 2 | -6 | -8 | 20 | · | ·
COCCn1c(N/N=C(C)/C=C/c2ccccc2)nc2c1c(=O)[nH]c(=O)n2C | 10 | · | · | -5 | 0 | 14 | · | ·
COc1ccc(N2CC(C(=O)NNC(=O)c3ccc(Br)cc3)CC2=O)c(OC)c1 (centres undefined) | 7 | -4 | -1 | -13 | · | · | · | ·
SMILES | PREPL inh | UBC13 polyUb | Rin1-Abl PPI inh | ALR H2O2 inh | RBBP9 inhibitor | SUMO HTRF inh | Casp3 UBC13 ctr | UBC13 confirm
CCN1CCN(Cc2ccc(NC(=O)c3ccc(C)c(/C=C/c4cnc(Nc5cc(N6CCNCC6)nc(C)n5)cn4)c3)cc2C(F)(F)F)CC1 | 28 | 123* | -5 | -6 | · | -1 | -1 | 116*
O=C(NCC1CCN(Cc2ccc(F)cc2)CC1)C1CCCN(c2ncnc3c2nc2n3CCCCC2)C1 (centres undefined) | 14 | 78* | 7 | 0 | · | 1 | -3 | 95*
NC(N)=N/N=C/c1ccc(OCc2ccccc2)c(OCc2ccccc2)c1 | 37 | 110* | 2 | -5 | · | -6 | -1 | 125*
COc1ccc(-c2nc3c(C)cc(Br)cn3c2Cc2cccc(Cl)c2)cc1OC | · | · | -83 | · | · | · | · | ·
CC1(C(=O)NS(=O)(=O)c2cccc(Cl)c2)CCN1C(=O)C1(c2ccc(Cl)cc2)CC1 (centres undefined) | · | · | 0 | · | · | · | · | ·
CCC(=O)NC(c1cc(Cl)c2ccccc2c1O)C1CC1 (centres undefined) | -1 | 84* | 3 | -29 | · | · | -1 | 72*
CC1CCCC(C)N1CCCNC(=O)C1CCCN(c2ncnc3c2nc2n3CCCCC2)C1 (centres undefined) | 28 | 56* | 1 | 2 | · | 2 | 2 | 88*
O=C(Nc1ccc(N2CCCCCC2)cc1)c1ccccc1Cl | 12 | -3 | -2 | 66 | 3 | -10 | · | ·
COc1ccc(S(=O)(=O)N2CCNCC2)cc1 | 5 | 0 | -1 | -3 | · | -4 | · | ·
O=C1C(=Cc2cn(-c3ccccc3)nc2-c2ccc(OCc3ccc(Cl)cc3)cc2)SC(=S)N1CCS(=O)(=O)O | · | · | -4 | · | · | · | · | ·
CCOc1ccc(NC(=S)N=Nc2c(O)[nH]c3ccccc23)cc1 | 11 | 61* | -1 | -6 | 0 | -43 | 3 | 77*
CN(C)S(=O)(=O)c1cccc(C(=O)NCCOC(=O)c2cc(F)c(F)cc2Cl)c1 | 17 | 2 | 2 | -15 | · | 10 | · | ·
Cc1ccc2c(n1)CC(C)(C)CC2=O | 5 | 47* | 0 | -2 | -5 | 14 | -2 | 10
Cc1ccc(C(=O)NCCCNCCCN(C)C)cn1 | -5 | 52* | -1 | -8 | -10 | -3 | -4 | 35
CC(=O)c1ccc(OCC(O)CN2CCN(CCN3C(=O)c4cccc5cccc(c45)C3=O)CC2)cc1 (centres undefined) | 3 | 96* | -7 | -22 | -8 | 6 | -2 | 103*
COc1ccc(Cl)cc1Nc1nc(NCCO)nc(N2CCCCC2)n1 | 5 | 62* | 1 | -1 | · | · | 6 | 32
CCCCN(C(=O)c1ccc(-c2ccc([N+](=O)[O-])cc2)o1)c1c(N)n(CC(C)C)c(=O)[nH]c1=O | 11 | -24 | -1 | 1 | · | · | · | ·
